Measured values reported in ChEMBL document CHEMBL3596166, “Bisabolane-Type Sesquiterpenoids from the Whole Plant of Parasenecio rubescens” (J Nat Prod, 2015).

Tests used:
MCF7 = assay: Cytotoxicity against human MCF7 cells assessed as inhibition of cell viability after 24 hrs by MTT assay; format: functional, cell-based; settings: MCF7, 24 h
HepG2 = assay: Cytotoxicity against human HepG2 cells assessed as inhibition of cell viability after 24 hrs by MTT assay; format: functional, cell-based; settings: HepG2, 24 h
B16 = assay: Cytotoxicity against mouse B16 cells assessed as inhibition of cell viability after 24 hrs by MTT assay; format: functional, cell-based; settings: B16, 24 h
Escherichia coli = assay: Antibacterial activity against Escherichia coli assessed as growth inhibition at 200 ug/ml after 24 hrs by paper disk diffusion method; format: functional; settings: read-out: DIZ
Method in brief: (§1)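 Paper disk diffusion. About 0.1 mL of sample at 200 μg/mL applied to a 6 mm paper disk, air-dried, then placed on the inoculated culture dish and incubated 24 h at 37 °C. Read-out is inhibitory zone diameter (IZD). Penicillin G disks served as control for S. aureus and streptomycin disks for E. coli. Run in duplicate.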

Staphylococcus aureus = assay: Antibacterial activity against Staphylococcus aureus assessed as growth inhibition at 200 ug/ml after 24 hrs by paper disk diffusion method; format: functional; settings: read-out: DIZ; method in brief: as §1

Row | SMILES | IC50 (MCF7) | IC50 (HepG2) | IC50 (B16) | zone of inhibition at 200 µg/mL (Escherichia coli) | zone of inhibition at 200 µg/mL (Staphylococcus aureus)
1 | C=C(C(CC(O)C(C)(C)O)OC(=O)/C(C)=C\C)[C@H]1[C@H](OC(=O)/C(C)=C\C)[C@H]2O[C@@]2(C)[C@@H](OC(=O)/C(C)=C\C)[C@H]1OC(C)=O (some centres not stated) | 79.4 µM | 40.8 µM | 42.5 µM | – | –
2 | C=C(C(CC(O)C(C)(C)OC)OC(=O)/C(C)=C\C)[C@H]1[C@H](OC(=O)/C(C)=C\C)[C@H]2O[C@@]2(C)[C@@H](OC(=O)/C(C)=C\C)[C@H]1OC(C)=O (some centres not stated) | 56.2 µM | 96.6 µM | 49.6 µM | – | –
3 | C=C(C1CC(O)C(C)(C)O1)[C@H]1[C@H](OC(=O)/C(C)=C\C)[C@H]2O[C@@]2(C)[C@@H](OC(C)=O)[C@H]1OC(C)=O (some centres not stated) | – | – | – | 8 mm | 8 mm
4 | C=C(C)C(O)CC(OC(=O)/C(C)=C\C)C(=C)[C@H]1[C@H](O)[C@H](OC(=O)/C(C)=C\C)[C@@](C)(O)[C@H](O)[C@@H]1OC(=O)/C=C(\C)CC (some centres not stated) | 78.9 µM | 71.5 µM | 39.7 µM | 8 mm | 9 mm
5 | CN[C@@H]1[C@H](O[C@H]2[C@H](O[C@H]3[C@H](O)[C@@H](O)[C@H](N=C(N)N)[C@@H](O)[C@@H]3N=C(N)N)O[C@@H](C)[C@]2(O)C=O)O[C@@H](CO)[C@H](O)[C@H]1O [STREPTOMYCIN] | – | – | – | 18 mm | –
6 | CC1(C)S[C@@H]2[C@H](NC(=O)Cc3ccccc3)C(=O)N2[C@H]1C(=O)O [PENICILLIN G] | – | – | – | – | 25 mm
7 | COc1cccc2c1C(=O)c1c(O)c3c(c(O)c1C2=O)C[C@@](O)(C(=O)CO)C[C@@H]3O[C@H]1C[C@H](N)[C@H](O)[C@H](C)O1 [DOXORUBICIN] | – | 23.2 µM | 17.7 µM | – | –
